Converted amounts (≈) assume the structure as drawn.

The experiment has as its system Mycobacterium tuberculosis. Kind of experiment: Antimicrobial activity against extensively drug-resistant Mycobacterium tuberculosis XDR-TB after 28 days by two-fold agar dilution method. It is filed as functional. Conditions: 672 h. The gist of the method:
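Two-fold serial dilutions in Middlebrook 7H11 agar with OADC supplement, final 50 to 0.78 µg/mL. Inoculum from fresh 7H11/OADC slants, adjusted to 1 mg/mL wet weight in 0.05% Tween 80 saline and diluted 10^-2 (~10^7 cfu/mL), spotted onto drug-containing agar tubes. Incubated at 37 °C; MIC is the lowest concentration inhibiting growth, read at 28 days.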
A general note: In agar dilution, organisms are placed on agar that contains the substance at set levels.
For the molecule `O=C(Cn1c(=O)oc2ccccc21)NCc1cccs1`, the MIC (usually the lowest concentration that inhibits growth of the organism) was 21.7 µM (≈ 6.25 µg/mL). On to `CO[C@H]1/C=C/O[C@@]2(C)Oc3c(C)c(O)c4c(O)c(c(/C=N/N5CCN(C)CC5)c(O)c4c3C2=O)NC(=O)/C(C)=C\C=C\[C@H](C)[C@H](O)[C@@H](C)[C@@H](O)[C@@H](C)[C@H](OC(C)=O)[C@@H]1C` [RIFAMPIN], for which the MIC was determined as 30.4 µM (≈ 25 µg/mL). `O=C(Cn1c(=O)oc2ccccc21)Nc1nc2ccccc2s1` gave an MIC of 38.4 µM (≈ 12.5 µg/mL). The molecule `CC[C@@H](CO)NCCN[C@@H](CC)CO` [ETHAMBUTOL] gave a minimum inhibitory concentration (MIC) of 24.5 µM (≈ 5 µg/mL). For `O=C(Cn1c(=O)oc2cc(Cl)ccc21)Nc1ncc([N+](=O)[O-])s1`, the MIC was determined as 17.6 µM (≈ 6.25 µg/mL). `O=C(Cn1c(=O)oc2ccccc21)NCc1ccco1` registered a minimal inhibitory concentration (MIC) of 11.5 µM (≈ 3.12 µg/mL). Molecule `O=C(Cn1c(=O)oc2cc([N+](=O)[O-])ccc21)Nc1ncc([N+](=O)[O-])s1` returned an MIC of 17.1 µM (≈ 6.25 µg/mL).

As for `NNC(=O)c1ccncc1` [ISONIAZID], the MIC turned out to be 45.6 µM (≈ 6.25 µg/mL).

`O=C(Cn1c(=O)oc2cc([N+](=O)[O-])ccc21)NCc1cccs1`: the minimal inhibitory concentration (MIC) came to 18.8 µM (≈ 6.25 µg/mL).

For `O=C(Cn1c(=O)oc2cc(Cl)ccc21)Nc1nc2ccccc2s1`, inhibition of growth (MIC) required 34.7 µM (≈ 12.5 µg/mL).

As to `O=C(Cn1c(=O)oc2cc([N+](=O)[O-])ccc21)Nc1nc2ccc([N+](=O)[O-])cc2s1`, the MIC amounted to 15 µM (≈ 6.25 µg/mL).

(Values after ChEMBL document CHEMBL3352380, “Development of benzo[d]oxazol-2(3H)-ones derivatives as novel inhibitors of Mycobacterium tuberculosis InhA” (Bioorg Med Chem, 2014).)
